# From ChEMBL document CHEMBL1146456, “Africane-type sesquiterpenoids from the Argentine liverwort Porella swartziana and their antibacterial activity” (J Nat Prod, 2004)
# Calls of active or inactive are those of the source. No cut-off for these calls is given here.
# Tests used:
# [1] = test system: Staphylococcus aureus; experiment: Antibacterial activity against Staphylococcus aureus ATCC 6538 P at below 625 ug/mL after 24 hrs by broth microdilution method; format: functional, organism-based
# Method in brief: (§1)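 Broth microdilution in LAPTg medium (pH 6.8). Inoculum set to 0.5 McFarland (10⁸ CFU/mL), then diluted to 10⁵ CFU/mL and confirmed by plate counts. Added to 0.1 mL broth containing compound over 5000 to 156.2 µg/mL, with DMSO as solvent. Incubated 24 h at 37 °C. MIC taken as the lowest concentration with no visible growth.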
# [2] = test system: Staphylococcus aureus; experiment: Antibacterial activity against Staphylococcus aureus F7 at below 625 ug/mL after 24 hrs by broth microdilution method; format: functional, organism-based; method in brief: as §1
Structure (SMILES),Activity [1],Activity [2]
CC1(C)C[C@H]2C[C@@]2(C)C2=CC(=O)[C@@](C)(O)[C@@H]2C1,inactive,inactive
CC1(C)C[C@H]2C[C@@]2(C)C2=CC(=O)[C@@]3(C)O[C@@]23C1,inactive,inactive
C[C@H]1C(=O)C=C2[C@H]1CC(C)(C)C[C@H]1C[C@@]21C,inactive,inactive
COC(=O)CC1=C(C(C)=O)CC(C)(C)C[C@H]2C[C@@]12C,inactive,inactive
CC1(C)CC2=C(C(=O)O[C@]2(C)O)[C@]2(C)C[C@@H]2C1,inactive,inactive
Cc1oc(=O)cc2c1CC(C)(C)C[C@H]1C[C@@]21C,inactive,inactive
CC1(C)C=C2C(=CC(=O)[C@@]2(C)O)[C@]2(C)C[C@@H]2C1,inactive,inactive
C[C@@H]1OC(=O)C2=C1CC(C)(C)C[C@H]1C[C@@]21C,inactive,inactive
CC1(C)S[C@@H]2[C@H](NC(=O)Cc3ccccc3)C(=O)N2[C@H]1C(=O)O,Active,Active
